In brackets after ≈: the same amount, converted by molar mass.
Target: T1, Hexokinase-4 (Homo sapiens, UniProt P35557)
T1 sequence (P35557 whole entry): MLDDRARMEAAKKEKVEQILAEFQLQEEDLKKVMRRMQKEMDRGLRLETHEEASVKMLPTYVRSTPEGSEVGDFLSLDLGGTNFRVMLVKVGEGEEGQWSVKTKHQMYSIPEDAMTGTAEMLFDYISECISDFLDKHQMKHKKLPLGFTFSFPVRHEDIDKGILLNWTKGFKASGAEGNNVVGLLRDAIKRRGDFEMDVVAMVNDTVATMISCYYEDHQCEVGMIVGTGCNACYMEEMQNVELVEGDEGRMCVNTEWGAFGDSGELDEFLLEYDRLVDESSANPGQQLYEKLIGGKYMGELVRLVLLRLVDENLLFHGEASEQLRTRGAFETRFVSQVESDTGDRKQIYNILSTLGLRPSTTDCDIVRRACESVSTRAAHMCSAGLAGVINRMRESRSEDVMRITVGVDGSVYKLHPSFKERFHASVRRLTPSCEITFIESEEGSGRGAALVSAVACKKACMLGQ
Experiment: Activation of His-tagged recombinant glucokinase expressed in Escherichia coli using [14C]-glucose substrate by […]
Conditions: not given

| Structure (SMILES) | EC50 |
| --- | --- |
| COC[C@H](C)Oc1cc(O[C@@H](C)Cc2ccc(F)cc2)cc(C(=O)Nc2ccc(C(=O)O)cn2)c1 | 0.04 µM |
| COC[C@H](C)Oc1cc(O[C@@H](C)Cc2ccc(Cl)o2)cc(C(=O)Nc2ccc(C(=O)O)cn2)c1 | 0.03 µM |
| COCC(C)(C)Oc1cc(O[C@@H](C)Cc2ccccc2)cc(C(=O)Nc2ccc(C(=O)O)cn2)c1 | > 10 µM |
| C[C@@H](Cc1ccccc1)Oc1cc(OC2CCOCC2)cc(C(=O)Nc2ccc(C(=O)O)cn2)c1 | > 10 µM |
| COC[C@H](C)Oc1cc(OC[C@H](C)c2ccccc2)cc(C(=O)Nc2ccc(C(=O)O)cn2)c1 | 0.07 µM |
| CC(C)Oc1cc(OC2Cc3ccccc3C2)cc(C(=O)Nc2ccc(C(=O)O)cn2)c1 | 0.1 µM |
| COC[C@H](C)Oc1cc(Oc2ccccc2)cc(C(=O)Nc2ccc(C(=O)O)cn2)c1 | 0.16 µM |
| COC[C@H](C)Oc1cc(Oc2ccc(OC)cc2)cc(C(=O)Nc2ccc(C(=O)O)cn2)c1 | 0.06 µM |
| COC[C@H](C)Oc1cc(Oc2cccc(Cl)c2)cc(C(=O)Nc2ccc(C(=O)O)cn2)c1 | 0.11 µM |
| COC[C@H](C)Oc1cc(Oc2cccc(F)c2)cc(C(=O)Nc2ccc(C(=O)O)cn2)c1 | 0.18 µM |
| COC[C@H](C)Oc1cc(Oc2cccc(N(C)C)c2)cc(C(=O)Nc2ccc(C(=O)O)cn2)c1 | 0.4 µM |
| COC[C@H](C)Oc1cc(Oc2ccc(S(C)(=O)=O)cc2)cc(C(=O)Nc2ccc(C(=O)O)cn2)c1 | 0.06 µM |
| COC[C@H](C)Oc1cc(Oc2cc(F)cc(F)c2)cc(C(=O)Nc2ccc(C(=O)O)cn2)c1 | 0.09 µM |
| CC(C)Oc1cc(O[C@@H](C)c2ccccc2)cc(C(=O)Nc2ccc(C(=O)O)cn2)c1 | 0.15 µM |

Test system: not listed separately
Experiment: Solubility of the compound
Format: physicochemical
Conditions: not given

| Structure (SMILES) | solubility |
| --- | --- |
| COC[C@H](C)Oc1cc(Oc2cc(F)cc(F)c2)cc(C(=O)Nc2ccc(C(=O)O)cn2)c1 | 841 µM (≈ 386 µg/mL) |

Test system: not listed separately
Experiment: Percentage unbound in dog plasma
Format: ADME, cell-free, Canis lupus familiaris
Conditions: not given
Outline: (§1)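 Unbound fraction in plasma was measured by equilibrium dialysis and reported as percentage free.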

| Structure (SMILES) | fraction unbound |
| --- | --- |
| COC[C@H](C)Oc1cc(Oc2cc(F)cc(F)c2)cc(C(=O)Nc2ccc(C(=O)O)cn2)c1 | 0.0159 |
| COC[C@H](C)Oc1cc(O[C@@H](C)Cc2ccccc2)cc(C(=O)Nc2ccc(C(=O)O)cn2)c1 | 0.0146 |

Test system: not listed separately
Experiment: Percentage unbound in human plasma
Format: ADME, cell-free
Conditions: not given
Outline: as §1

| Structure (SMILES) | fraction unbound |
| --- | --- |
| COC[C@H](C)Oc1cc(Oc2cc(F)cc(F)c2)cc(C(=O)Nc2ccc(C(=O)O)cn2)c1 | 0.0055 |
| COC[C@H](C)Oc1cc(O[C@@H](C)Cc2ccccc2)cc(C(=O)Nc2ccc(C(=O)O)cn2)c1 | 0.0044 |

Test system: not listed separately
Experiment: Half life in rat
Format: ADME, organism-based
Conditions: in vivo

| Structure (SMILES) | half-life |
| --- | --- |
| COC[C@H](C)Oc1cc(Oc2cc(F)cc(F)c2)cc(C(=O)Nc2ccc(C(=O)O)cn2)c1 | 15.8 h |
| COC[C@H](C)Oc1cc(O[C@@H](C)Cc2ccccc2)cc(C(=O)Nc2ccc(C(=O)O)cn2)c1 | 4.5 h |

Test system: not listed separately
Experiment: Bioavailability in rat
Format: ADME, organism-based
Conditions: in vivo

| Structure (SMILES) | bioavailability |
| --- | --- |
| COC[C@H](C)Oc1cc(Oc2cc(F)cc(F)c2)cc(C(=O)Nc2ccc(C(=O)O)cn2)c1 | 97% |

Test system: not listed separately
Experiment: Clearance in dog
Format: ADME, organism-based, Canis lupus familiaris
Conditions: in vivo

| Structure (SMILES) | clearance |
| --- | --- |
| COC[C@H](C)Oc1cc(Oc2cc(F)cc(F)c2)cc(C(=O)Nc2ccc(C(=O)O)cn2)c1 | 5.2 mL/min/kg |

Test system: not listed separately
Experiment: Half life in dog
Format: ADME, organism-based, Canis lupus familiaris
Conditions: in vivo

| Structure (SMILES) | half-life |
| --- | --- |
| COC[C@H](C)Oc1cc(Oc2cc(F)cc(F)c2)cc(C(=O)Nc2ccc(C(=O)O)cn2)c1 | 4.9 h |
| COC[C@H](C)Oc1cc(O[C@@H](C)Cc2ccccc2)cc(C(=O)Nc2ccc(C(=O)O)cn2)c1 | 1.4 h |

Test system: not listed separately
Experiment: Bioavailability in dog
Format: ADME, organism-based, Canis lupus familiaris
Conditions: in vivo

| Structure (SMILES) | bioavailability |
| --- | --- |
| COC[C@H](C)Oc1cc(Oc2cc(F)cc(F)c2)cc(C(=O)Nc2ccc(C(=O)O)cn2)c1 | > 100% |

Test system: not listed separately
Experiment: Intrinsic clearance in rat hepatocytes measured per 10^6 cells
Format: ADME, cell-based, Liver, Hepatocyte
Conditions: not given

| Structure (SMILES) | hepatocyte CLint |
| --- | --- |
| COC[C@H](C)Oc1cc(Oc2cc(F)cc(F)c2)cc(C(=O)Nc2ccc(C(=O)O)cn2)c1 | < 1 µL/min/1e6 cells |
| COC[C@H](C)Oc1cc(O[C@@H](C)Cc2ccccc2)cc(C(=O)Nc2ccc(C(=O)O)cn2)c1 | < 1 µL/min/1e6 cells |

Test system: not listed separately
Experiment: Intrinsic clearance in dog hepatocytes measured per 10^6 cells
Format: ADME, cell-based, Canis lupus familiaris, Liver, Hepatocyte
Conditions: not given

| Structure (SMILES) | hepatocyte CLint |
| --- | --- |
| COC[C@H](C)Oc1cc(Oc2cc(F)cc(F)c2)cc(C(=O)Nc2ccc(C(=O)O)cn2)c1 | < 1 µL/min/1e6 cells |
| COC[C@H](C)Oc1cc(O[C@@H](C)Cc2ccccc2)cc(C(=O)Nc2ccc(C(=O)O)cn2)c1 | < 1 µL/min/1e6 cells |

Test system: not listed separately
Experiment: Intrinsic clearance in human hepatocytes measured per 10^6 cells
Format: ADME, cell-based, Liver, Hepatocyte
Conditions: not given

| Structure (SMILES) | hepatocyte CLint |
| --- | --- |
| COC[C@H](C)Oc1cc(Oc2cc(F)cc(F)c2)cc(C(=O)Nc2ccc(C(=O)O)cn2)c1 | < 1 µL/min/1e6 cells |
| COC[C@H](C)Oc1cc(O[C@@H](C)Cc2ccccc2)cc(C(=O)Nc2ccc(C(=O)O)cn2)c1 | < 1 µL/min/1e6 cells |

Test system: not listed separately
Experiment: in vivo
Conditions: CR-Han Wistar, rat, iv, 1 mg/kg

| Structure (SMILES) | clearance |
| --- | --- |
| COC[C@H](C)Oc1cc(O[C@@H](C)Cc2ccc(F)cc2)cc(C(=O)Nc2ccc(C(=O)O)cn2)c1 | 1 mL/min/kg |
| COC[C@H](C)Oc1cc(O[C@@H](C)Cc2ccccc2OC)cc(C(=O)Nc2ccc(C(=O)O)cn2)c1 | 6.1 mL/min/kg |
| COC[C@H](C)Oc1cc(O[C@@H](C)Cc2cc(F)cc(F)c2)cc(C(=O)Nc2ccc(C(=O)O)cn2)c1 | 1.1 mL/min/kg |
| COC[C@H](C)Oc1cc(O[C@@H](C)Cc2ccc(Cl)o2)cc(C(=O)Nc2ccc(C(=O)O)cn2)c1 | 1.6 mL/min/kg |
| COC[C@H](C)Oc1cc(OC[C@H](C)c2ccccc2)cc(C(=O)Nc2ccc(C(=O)O)cn2)c1 | 2.9 mL/min/kg |
| CC(C)Oc1cc(OC2Cc3ccccc3C2)cc(C(=O)Nc2ccc(C(=O)O)cn2)c1 | 1.6 mL/min/kg |
| CC(C)Oc1cc(Oc2ccccc2)cc(C(=O)Nc2ccc(C(=O)O)cn2)c1 | 0.2 mL/min/kg |
| COC[C@H](C)Oc1cc(Oc2ccccc2)cc(C(=O)Nc2ccc(C(=O)O)cn2)c1 | 0.4 mL/min/kg |
| COC[C@H](C)Oc1cc(Oc2ccc(OC)cc2)cc(C(=O)Nc2ccc(C(=O)O)cn2)c1 | 3.2 mL/min/kg |
| COC[C@H](C)Oc1cc(Oc2cccc(Cl)c2)cc(C(=O)Nc2ccc(C(=O)O)cn2)c1 | 0.8 mL/min/kg |
| COC[C@H](C)Oc1cc(Oc2ccc(Cl)cc2)cc(C(=O)Nc2ccc(C(=O)O)cn2)c1 | 0.9 mL/min/kg |
| COC[C@H](C)Oc1cc(Oc2cccc(F)c2)cc(C(=O)Nc2ccc(C(=O)O)cn2)c1 | 0.2 mL/min/kg |
| COC[C@H](C)Oc1cc(Oc2ccc(S(C)(=O)=O)cc2)cc(C(=O)Nc2ccc(C(=O)O)cn2)c1 | 8.2 mL/min/kg |
| COC[C@H](C)Oc1cc(Oc2cc(F)cc(F)c2)cc(C(=O)Nc2ccc(C(=O)O)cn2)c1 | 0.1 mL/min/kg |
| COC[C@H](C)Oc1cc(O[C@@H](C)Cc2ccccc2)cc(C(=O)Nc2ccc(C(=O)O)cn2)c1 | 1.9 mL/min/kg |
| CC(C)Oc1cc(O[C@@H](C)Cc2ccccc2)cc(C(=O)Nc2ccc(C(=O)O)cn2)c1 | 3.3 mL/min/kg |
| CC(C)Oc1cc(O[C@@H](C)c2ccccc2)cc(C(=O)Nc2ccc(C(=O)O)cn2)c1 | 0.6 mL/min/kg |

Test system: not listed separately
Experiment: in vitro
Conditions: rat, plasma

| Structure (SMILES) | fraction unbound |
| --- | --- |
| COC[C@H](C)Oc1cc(O[C@@H](C)Cc2ccc(F)cc2)cc(C(=O)Nc2ccc(C(=O)O)cn2)c1 | 0.0025 |
| COC[C@H](C)Oc1cc(O[C@@H](C)Cc2ccccc2OC)cc(C(=O)Nc2ccc(C(=O)O)cn2)c1 | 0.0042 |
| COC[C@H](C)Oc1cc(O[C@@H](C)Cc2cc(F)cc(F)c2)cc(C(=O)Nc2ccc(C(=O)O)cn2)c1 | 0.001 |
| COC[C@H](C)Oc1cc(O[C@@H](C)Cc2ccc(Cl)o2)cc(C(=O)Nc2ccc(C(=O)O)cn2)c1 | 0.0025 |
| COCC(C)(C)Oc1cc(O[C@@H](C)Cc2ccccc2)cc(C(=O)Nc2ccc(C(=O)O)cn2)c1 | 0.0042 |
| C[C@@H](Cc1ccccc1)Oc1cc(OC2CCOCC2)cc(C(=O)Nc2ccc(C(=O)O)cn2)c1 | 0.0109 |
| COC[C@H](C)Oc1cc(OC[C@H](C)c2ccccc2)cc(C(=O)Nc2ccc(C(=O)O)cn2)c1 | 0.0033 |
| CC(C)Oc1cc(OC2Cc3ccccc3C2)cc(C(=O)Nc2ccc(C(=O)O)cn2)c1 | 0.001 |
| CC(C)Oc1cc(Oc2ccccc2)cc(C(=O)Nc2ccc(C(=O)O)cn2)c1 | 0.0021 |
| COC[C@H](C)Oc1cc(Oc2ccccc2)cc(C(=O)Nc2ccc(C(=O)O)cn2)c1 | 0.0055 |
| COC[C@H](C)Oc1cc(Oc2ccc(OC)cc2)cc(C(=O)Nc2ccc(C(=O)O)cn2)c1 | 0.0069 |
| COC[C@H](C)Oc1cc(Oc2cccc(Cl)c2)cc(C(=O)Nc2ccc(C(=O)O)cn2)c1 | 0.0016 |
| COC[C@H](C)Oc1cc(Oc2ccc(Cl)cc2)cc(C(=O)Nc2ccc(C(=O)O)cn2)c1 | 0.0012 |
| COC[C@H](C)Oc1cc(Oc2cccc(F)c2)cc(C(=O)Nc2ccc(C(=O)O)cn2)c1 | 0.0021 |
| COC[C@H](C)Oc1cc(Oc2cccc(N(C)C)c2)cc(C(=O)Nc2ccc(C(=O)O)cn2)c1 | 0.0122 |
| COC[C@H](C)Oc1cc(Oc2ccc(S(C)(=O)=O)cc2)cc(C(=O)Nc2ccc(C(=O)O)cn2)c1 | 0.0738 |
| COC[C@H](C)Oc1cc(Oc2cc(F)cc(F)c2)cc(C(=O)Nc2ccc(C(=O)O)cn2)c1 | 0.0023 |
| COC[C@H](C)Oc1cc(O[C@@H](C)Cc2ccccc2)cc(C(=O)Nc2ccc(C(=O)O)cn2)c1 | 0.004 |
| CC(C)Oc1cc(O[C@@H](C)Cc2ccccc2)cc(C(=O)Nc2ccc(C(=O)O)cn2)c1 | 0.0023 |
| CC(C)Oc1cc(O[C@@H](C)c2ccccc2)cc(C(=O)Nc2ccc(C(=O)O)cn2)c1 | 0.0035 |

From ChEMBL document CHEMBL1777741, “Design of a potent, soluble glucokinase activator with increased pharmacokinetic half-life” (Bioorg Med Chem Lett, 2011)
